Data taken from ChEMBL document CHEMBL1287653, “Structural modifications on the phenazine N,N'-dioxide-scaffold looking for new selective hypoxic cytotoxins” (Eur J Med Chem, 2010).

tested on: not listed separately; test: Cytotoxicity against chinese hamster V79 cells assessed as survival fraction under normoxic condition at 10 uM after 7 days by crystal violet staining relative to control; assay type: cell-based, Cricetulus griseus; conditions: read-out: Activity
Summary of the method: (§1)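 Exponential-phase V79 cells trypsinized into gassed suspension culture (2 × 10^4 cells/mL, EMEM, 10% FBS, 10 mM HEPES). Compound added 30 min after gassing began, in duplicate flasks, with a DMSO control; exposure 2 h. Cells then plated for colony formation at 37 °C, 5% CO2, for 7 days and stained with crystal violet. Colonies >64 cells counted; survival = PEtreated/PEcontrol × 100; means of two experiments.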

**Q.** With `Nc1ccc2c(c1)[n+]([O-])c1cc(F)ccc1[n+]2[O-]` as the compound, how does the viability at 168 h, 10 µM read?
**A.** The viability at 168 h, 10 µM was 30%.

**Q.** Which viability at 168 h, 10 µM does the source give for `Nc1ccc2c(c1)[n+]([O-])c1cc(Cl)c(Cl)cc1[n+]2[O-]` here?
**A.** The viability at 168 h, 10 µM was 3%.

**Q.** For `[O-][n+]1c2ccc(O)cc2[n+]([O-])c2cc(Cl)c(Cl)cc21`, which viability at 168 h, 10 µM is on record?
**A.** The viability at 168 h, 10 µM was 0%.

tested on: V79; test: Cytotoxicity against chinese hamster V79 cells assessed as concentration required to kill 99% cells under hypoxic condition after 7 days by crystal violet staining relative to control; assay type: functional, Cricetulus griseus; conditions: not given
Summary of the method: (§2)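 V79 Chinese hamster lung fibroblasts grown in EMEM with 10% FBS, then set up as suspension cultures (2 × 10^4 cells/mL, EMEM, 10% FBS, 10 mM HEPES) under simulated hypoxic gassing. Compound in DMSO added 30 min after gassing began, duplicate flasks per dose, 2 h exposure. Cells then plated and grown 7 days at 37 °C, stained with crystal violet, and colonies >64 cells counted. Survival = PEtreated/PEcontrol × 100.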

**Q.** For `Nc1ccc2c(c1)[n+]([O-])c1cc(F)ccc1[n+]2[O-]`, which Activity is on record?
**A.** The Activity was 2.5 µM.

**Q.** Which Activity does the source give for `Nc1ccc2c(c1)[n+]([O-])c1cc(Cl)c(Cl)cc1[n+]2[O-]` here?
**A.** Its Activity is 10 µM.

tested on: V79; test: Cytotoxicity against chinese hamster V79 cells assessed as survival fraction under hypoxic condition at 20 uM after 7 days by crystal violet staining relative to control; assay type: functional, Cricetulus griseus; conditions: not given; summary of the method: as §2

**Q.** Which Activity does the source give for `Nc1ccc2c(c1)nc1cc(Br)ccc1[n+]2[O-]` here?
**A.** Its Activity is 0%.

**Q.** For `Nc1ccc2c(c1)[n+]([O-])c1cc(F)ccc1[n+]2[O-]`, which Activity is on record?
**A.** The Activity was 0%.

**Q.** Which Activity does the source give for `[O-][n+]1c2ccc(Br)cc2[n+]([O-])c2cc(OCc3ccccc3)ccc21` here?
**A.** Its Activity is 90%.

**Q.** With `Cc1cc2c(cc1F)[n+]([O-])c1ccc(O)cc1[n+]2[O-]` as the compound, how does the Activity read?
**A.** The Activity was 95%.

**Q.** Which Activity does the source give for `Nc1ccc2c(c1)[n+]([O-])c1cc(Cl)c(Cl)cc1[n+]2[O-]` here?
**A.** Its Activity is 0%.

**Q.** For `O=C(CCl)Oc1ccc2c(c1)[n+]([O-])c1cc(Br)ccc1[n+]2[O-]`, which Activity is on record?
**A.** The Activity was 62%.

**Q.** For `Cc1ccc2c(c1)[n+]([O-])c1cc(O)c3ncccc3c1[n+]2[O-]`, which Activity is on record?
**A.** Its Activity is 46%.

**Q.** For `[O-][n+]1c2ccc(O)cc2[n+]([O-])c2cc(Cl)c(Cl)cc21`, which Activity is on record?
**A.** The Activity was 0%.

**Q.** For `Cc1ccc2nc3ccc(N)cc3nc2c1`, which Activity is on record?
**A.** The Activity was 100%.

**Q.** With `Cc1ccc2c(c1)nc1cc(N)ccc1[n+]2[O-]` as the compound, how does the Activity read?
**A.** The Activity was 100%.

**Q.** With `Nc1ccc2nc3ccc(Br)cc3nc2c1` as the compound, how does the Activity read?
**A.** The Activity was 0%.

**Q.** Which Activity does the source give for `Cc1cc2c(cc1F)[n+]([O-])c1ccc(N)cc1[n+]2[O-]` here?
**A.** Its Activity is 15%.

tested on: Calf thymus DNA; test: Binding affinity to calf thymus DNA assessed as ratio of final absorbance area to absorbance of compound at 100 uM after 24 hrs by UV spectrophotometer analysis; assay type: nucleic-acid assay; conditions: Bos taurus
Summary of the method: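 Calf thymus DNA in 10 mM Tris-HCl, pH 7.4. Compound stock 10^-4 M (≤5% solvent), diluted with water to 2 × 10^-5 M, then mixed 1:1 with DNA solution. Rotated 24 h; UV spectra taken at 20 °C in a 1-cm cell. Areas of a 20 nm band at λmax at 0 and 24 h; reported as a24/a0.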

**Q.** Which Ratio does the source give for `COc1cc(NS(C)(=O)=O)ccc1Nc1c2ccccc2nc2ccccc12` here?
**A.** Its Ratio is 0.3.

**Q.** For `O=C1c2c(O)ccc(O)c2C(=O)c2c(NCCNCCO)ccc(NCCNCCO)c21`, which Ratio is on record?
**A.** The Ratio was 0.

**Q.** With `Nc1ccc2c(c1)nc1cc(Br)ccc1[n+]2[O-]` as the compound, how does the Ratio read?
**A.** The Ratio was 0.92.

**Q.** For `Nc1ccc2c(c1)[n+]([O-])c1cc(F)ccc1[n+]2[O-]`, which Ratio is on record?
**A.** The Ratio was 0.88.

**Q.** With `[O-][n+]1c2ccc(Br)cc2[n+]([O-])c2cc(OCc3ccccc3)ccc21` as the compound, how does the Ratio read?
**A.** Its Ratio is 0.88.

**Q.** With `Cc1cc2c(cc1F)[n+]([O-])c1ccc(O)cc1[n+]2[O-]` as the compound, how does the Ratio read?
**A.** Its Ratio is 0.83.

**Q.** For `Nc1ccc2c(c1)[n+]([O-])c1cc(Cl)c(Cl)cc1[n+]2[O-]`, which Ratio is on record?
**A.** The Ratio was 0.98.

**Q.** Which Ratio does the source give for `CN1CCN(c2ccc3[nH]c(-c4ccc5[nH]c(-c6ccc(O)cc6)nc5c4)nc3c2)CC1` here?
**A.** Its Ratio is 0.57.

**Q.** Which Ratio does the source give for `[O-][n+]1c2ccc(O)cc2[n+]([O-])c2cc(Cl)c(Cl)cc21` here?
**A.** Its Ratio is 0.96.

**Q.** For `Cc1ccc2nc3ccc(N)cc3nc2c1`, which Ratio is on record?
**A.** The Ratio was 0.85.

**Q.** With `Cc1ccc2c(c1)nc1cc(N)ccc1[n+]2[O-]` as the compound, how does the Ratio read?
**A.** Its Ratio is 0.92.

**Q.** With `Nc1ccc2nc3ccc(Br)cc3nc2c1` as the compound, how does the Ratio read?
**A.** Its Ratio is 0.9.

**Q.** With `CC[n+]1c(-c2ccccc2)c2cc(N)ccc2c2ccc(N)cc21` as the compound, how does the Ratio read?
**A.** The Ratio was 0.5.

**Q.** Which Ratio does the source give for `Cc1cc2c(cc1F)[n+]([O-])c1ccc(N)cc1[n+]2[O-]` here?
**A.** Its Ratio is 0.85.

tested on: Calf thymus DNA; test: Binding affinity to calf thymus DNA assessed as fluorescence quenching at 20 uM after 24 hrs by fluorescence spectroscopy analysis; assay type: nucleic-acid assay; parameters: unit not given here; conditions: Bos taurus

**Q.** For `Nc1ccc2c(c1)nc1cc(Br)ccc1[n+]2[O-]`, which Kq is on record?
**A.** The Kq was 4.2.

**Q.** Which Kq does the source give for `Nc1ccc2c(c1)[n+]([O-])c1cc(F)ccc1[n+]2[O-]` here?
**A.** Its Kq is 7.8.

**Q.** For `Cc1ccc2nc3ccc(N)cc3nc2c1`, which Kq is on record?
**A.** The Kq was 6.1.

**Q.** For `Cc1ccc2c(c1)nc1cc(N)ccc1[n+]2[O-]`, which Kq is on record?
**A.** The Kq was 5.3.

**Q.** For `Nc1ccc2nc3ccc(Br)cc3nc2c1`, which Kq is on record?
**A.** The Kq was 7.3.

tested on: V79; test: Cytotoxicity against chinese hamster V79 cells assessed as survival fraction under hypoxic condition at 10 uM after 7 days by crystal violet staining relative to control; assay type: functional, Cricetulus griseus; conditions: not given; summary of the method: as §2

**Q.** Which Activity does the source give for `Nc1ccc2c(c1)[n+]([O-])c1cc(F)ccc1[n+]2[O-]` here?
**A.** The Activity was 0%.

**Q.** For `Nc1ccc2c(c1)[n+]([O-])c1cc(Cl)c(Cl)cc1[n+]2[O-]`, which Activity is on record?
**A.** Its Activity is 18%.

**Q.** For `[O-][n+]1c2ccc(O)cc2[n+]([O-])c2cc(Cl)c(Cl)cc21`, which Activity is on record?
**A.** The Activity was 8%.

tested on: V79; test: Hypoxic cytotoxicity ratio, concentration required to kill 99% chinese hamster V79 cells under normoxic condition to hypoxic condition; assay type: functional, Cricetulus griseus; conditions: not given
Summary of the method: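 Clonogenic V79 suspension-culture assay run under both air and hypoxic gassing. Cells exposed 2 h in duplicate flasks per dose, then colonies counted after 7 days with crystal violet. Dose–response curves give the dose producing 1% of control survival in each condition. Ratio = air dose divided by hypoxic dose.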

**Q.** With `Nc1ccc2c(c1)[n+]([O-])c1cc(F)ccc1[n+]2[O-]` as the compound, how does the Ratio read?
**A.** The Ratio was 6.8.

**Q.** Which Ratio does the source give for `Nc1ccc2c(c1)[n+]([O-])c1cc(Cl)c(Cl)cc1[n+]2[O-]` here?
**A.** The Ratio was 0.9.

tested on: not listed separately; test: Cytotoxicity against chinese hamster V79 cells assessed as survival fraction under normoxic condition at 20 uM after 7 days by crystal violet staining relative to control; assay type: cell-based, Cricetulus griseus; conditions: read-out: Activity; summary of the method: as §1

**Q.** Which viability at 168 h, 20 µM does the source give for `Nc1ccc2c(c1)nc1cc(Br)ccc1[n+]2[O-]` here?
**A.** The viability at 168 h, 20 µM was 0%.

**Q.** With `Nc1ccc2c(c1)[n+]([O-])c1cc(F)ccc1[n+]2[O-]` as the compound, how does the viability at 168 h, 20 µM read?
**A.** The viability at 168 h, 20 µM was 0%.

**Q.** With `[O-][n+]1c2ccc(Br)cc2[n+]([O-])c2cc(OCc3ccccc3)ccc21` as the compound, how does the viability at 168 h, 20 µM read?
**A.** Its viability at 168 h, 20 µM is 86%.

**Q.** With `Cc1cc2c(cc1F)[n+]([O-])c1ccc(O)cc1[n+]2[O-]` as the compound, how does the viability at 168 h, 20 µM read?
**A.** The viability at 168 h, 20 µM was 100%.

**Q.** With `Nc1ccc2c(c1)[n+]([O-])c1cc(Cl)c(Cl)cc1[n+]2[O-]` as the compound, how does the viability at 168 h, 20 µM read?
**A.** The viability at 168 h, 20 µM was 2%.

**Q.** For `O=C(CCl)Oc1ccc2c(c1)[n+]([O-])c1cc(Br)ccc1[n+]2[O-]`, which viability at 168 h, 20 µM is on record?
**A.** The viability at 168 h, 20 µM was 84%.

**Q.** Which viability at 168 h, 20 µM does the source give for `Cc1ccc2c(c1)[n+]([O-])c1cc(O)c3ncccc3c1[n+]2[O-]` here?
**A.** The viability at 168 h, 20 µM was 49%.

**Q.** Which viability at 168 h, 20 µM does the source give for `[O-][n+]1c2ccc(O)cc2[n+]([O-])c2cc(Cl)c(Cl)cc21` here?
**A.** The viability at 168 h, 20 µM was 1%.

**Q.** For `Cc1ccc2nc3ccc(N)cc3nc2c1`, which viability at 168 h, 20 µM is on record?
**A.** The viability at 168 h, 20 µM was 98%.

**Q.** For `Cc1ccc2c(c1)nc1cc(N)ccc1[n+]2[O-]`, which viability at 168 h, 20 µM is on record?
**A.** The viability at 168 h, 20 µM was 100%.

**Q.** Which viability at 168 h, 20 µM does the source give for `Nc1ccc2nc3ccc(Br)cc3nc2c1` here?
**A.** The viability at 168 h, 20 µM was 0%.

**Q.** With `Cc1cc2c(cc1F)[n+]([O-])c1ccc(N)cc1[n+]2[O-]` as the compound, how does the viability at 168 h, 20 µM read?
**A.** The viability at 168 h, 20 µM was 88%.
